CXCR6 block = CXCR6 (human) receptor inhibition; O00574; CHO-K1 PathHunter CXCR6 beta-arrestin, luminescence; inhibition, % at 20 µM; AID 602244; hit rate 0.36% among 360,000; in the data active = inhibition above about 34%, passing the limit was not always enough;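 note: antagonist mode with CXCL16 agonist at 10 nM final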
Target sequence (O00574 whole entry, looked up): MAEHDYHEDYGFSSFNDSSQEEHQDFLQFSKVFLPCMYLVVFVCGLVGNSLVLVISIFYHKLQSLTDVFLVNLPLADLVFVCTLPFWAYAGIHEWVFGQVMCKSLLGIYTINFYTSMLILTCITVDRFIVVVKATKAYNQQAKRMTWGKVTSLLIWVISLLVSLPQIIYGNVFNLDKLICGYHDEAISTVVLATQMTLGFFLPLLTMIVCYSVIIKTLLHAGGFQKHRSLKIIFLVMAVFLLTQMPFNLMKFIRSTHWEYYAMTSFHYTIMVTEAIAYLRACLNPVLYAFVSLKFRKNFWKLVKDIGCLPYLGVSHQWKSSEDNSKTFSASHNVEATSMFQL
APJ ag = APJ receptor agonism | CHO-K1 APJ PathHunter beta-arrestin, luminescence; 0% DMSO wells, 100% apelin | activation, % at 20 µM | hit rate 0.11% among 330,000;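 active = activation more than six SD over the plate average, tested at 20 µM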
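Assay system: engineered CHO-K1 APJ arrestin reporter cells; Amount: 1000 CHO-K1 reporter cells seeded per well; Dosing: one dose, 20 µM compound, 1% DMSO; Times: compound stimulation 90 min at 25 °C, detection 60 min; Measured by: luminescent beta-gal fragment complementation, chemiluminescent substrate; Read-out: APJ–arrestin association signal; Controls: DMSO vs Apelin-13 10 nM.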
APJ antagonist = blocks the human apelin receptor APJ; P35414; CHO-K1 APJ beta-arrestin complementation, luminescence; inhibition, % at 20 µM; hit rate 0.32% among 330,000; AID 2521;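 active = inhibition above about 40% at 20 µM, limit read from the data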;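 note: cells challenged with 10 nM apelin-13 agonist together with compound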
hiPSC survival = increases survival of single human iPS cells. hiPSC single-cell survival, ATPlite luminescence; 100% = ROCK inhibitor wells, 0% = DMSO. survival enhancement, % at 20 µM. hit rate 0.044% among 360,000; in the data active = survival enhancement above about 18%;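 note: cells exposed to compounds for 16 hours before the ATP read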
EBI2 block = antagonists of human EBI2 receptor; P32249; EBI2 beta-arrestin recruitment, luminescence, 7a,25-OHC stimulated; inhibition, % at 5 µM; hit rate 0.81% among 360,000; in the data active = inhibition above about 38%;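 note: enzyme fragment complementation signal reports receptor beta-arrestin coupling in cells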
CCR6 antagonist = antagonists of human CCR6 receptor. P51684. CHO-K1 CCR6 PathHunter beta-arrestin, luminescence, CCL20-stimulated. inhibition, % at 20 µM. hit rate 0.49% among 340,000. AID 493098;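 active = compounds whose inhibition of the agonist-driven luminescence signal at 20 µM reaches about 50%, limit read from the data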;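 note: cells stimulated with CCL20 at 14 nM final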
Target sequence (P51684 whole entry, looked up): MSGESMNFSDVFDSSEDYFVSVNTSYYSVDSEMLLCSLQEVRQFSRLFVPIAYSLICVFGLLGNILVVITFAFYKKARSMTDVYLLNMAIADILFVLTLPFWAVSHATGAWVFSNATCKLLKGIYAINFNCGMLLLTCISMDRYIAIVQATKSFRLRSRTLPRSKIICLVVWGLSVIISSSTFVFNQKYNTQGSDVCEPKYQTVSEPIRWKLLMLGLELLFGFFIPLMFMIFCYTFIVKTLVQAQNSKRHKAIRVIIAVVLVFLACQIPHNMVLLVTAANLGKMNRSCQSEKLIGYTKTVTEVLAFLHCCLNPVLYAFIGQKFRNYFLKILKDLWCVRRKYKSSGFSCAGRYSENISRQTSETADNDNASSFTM
EBI2 antag conf = confirmation of human EBI2 receptor antagonists; hit rate 29% among 2,400; EBI2 beta-arrestin luminescence, 7a,25-OHC antagonism; inhibition, % at 5 µM; AID 651997; shares compounds with EBI2 block;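 active = inhibition of at least 50%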
EBI2 ag = EBI2 agonism counter-screen. shares compounds with EBI2 block. EBI2-expressing cells, agonist mode, luminescence, 60 min; 0% vehicle, 100% 7α,25-dihydroxycholesterol control. activation, % at 5 µM. 2,400 tested, under 10 active;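 active = activation of at least 50%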
bGal counter = counter-screen for EBI2 antagonists: E. coli beta-galactosidase inhibition; shares compounds with EBI2 block; purified beta-galactosidase, luminescent Galacton Star, 15 min; inhibition, % at 5 µM; hit rate 1% among 2,400; AID 652176;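 active = replicate-average signal at least 3 plate SD below neutral wells, shown as high inhibition, flagging enzyme-inhibiting false positives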;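 note: higher means stronger loss of beta-gal luminescence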
A number is an active result; i = inactive; nt = not tested or not shown. Shown are actives, neighbours in structure and some others; about 1.5% of the full set was active somewhere.

SMILES | CXCR6 block | APJ ag | APJ antagonist | hiPSC survival | EBI2 block | CCR6 antagonist | EBI2 antag conf | EBI2 ag | bGal counter
CCN1CCN(C(=O)/C=C/c2ccc3c(c2)OCO3)CC1 | i | i | i | i | 66 | i | i | i | i
CCOC(=O)c1cnc(SCC(=O)Nc2cc(C(F)(F)F)ccc2N2CCOCC2)nc1N | i | i | i | i | 85.0 | i | 86.3 | i | i
O=C(c1cc(-c2ccccc2)on1)N1CCN(Cc2ccc3c(c2)OCO3)CC1 | i | i | i | i | 50 | i | i | i | i
Cc1ccc(-c2cc(C(=O)N3CCCc4ccccc43)c3ccccc3n2)cc1 | i | i | i | i | i | i | nt | nt | nt
NC(=O)c1cccc(-c2csc(C(O)c3ccccc3)n2)c1 (stereo not drawn) | i | nt | nt | i | i | nt | nt | nt | nt
CC(C)Sc1nc2sc(-c3ccccc3)cc2c(=O)n1N | i | i | i | i | 51 | i | i | i | i
COc1cc2nc(CN3CCN(S(=O)(=O)c4ccc(Cl)cc4)CC3)[nH]c(=O)c2cc1OC | i | i | i | i | 56 | i | i | i | i
COc1ccc(NC(=S)N2CCC(C(=O)c3ccc(F)cc3)CC2)cc1 | i | nt | nt | i | i | i | nt | nt | nt
CCOC(=O)/C=C/C(=O)Nc1cc(S(=O)(=O)Nc2ccc(OC)cc2)ccc1N1CCOCC1 | i | i | i | i | 75 | i | 72 | i | i
Cc1ccc([N+](=O)[O-])cc1N(CC(=O)Nc1ccc(S(=O)(=O)Nc2cccc(C(F)(F)F)c2)cc1)S(C)(=O)=O | i | i | i | i | 84 | i | 65 | i | i
CC[C@H](C)[C@H]1CNC(=O)C(=O)N1CC1CCN(CCCc2ccc(OC)c(OC)c2)CC1 | i | nt | nt | i | i | i | nt | nt | nt
O=C(Nc1ccc(N2CCOCC2)cc1)c1cccc(S(=O)(=O)N2CCCCCC2)c1 | i | i | i | i | i | i | nt | nt | nt
COc1ccc(-c2cc(-c3ccccc3)c(C#N)c(S(C)(=O)=O)n2)cc1 | i | i | i | i | 66 | i | 72 | i | i
COc1cc2nc(CN3CCC(Cc4ccccc4)CC3)[nH]c(=O)c2cc1OC | i | i | i | i | 46 | i | i | i | i
Cc1ccc2[nH]c3c(c2c1)CN(C(=O)CN1c2ccc(F)cc2CCC1C)CC3 (stereo not drawn) | i | i | i | i | 46 | i | i | i | i
Cc1cc(C)c(S(=O)(=O)N2CCN(C(=O)c3ccc(-n4nc(C)c(Cl)c4C)cc3)CC2)c(C)c1 | i | nt | nt | i | 94.0 | i | 68.0 | i | i
CNC(=O)c1sc(SC)cc1-c1ccc(Cl)cc1 | i | i | i | i | 50 | i | i | i | i
Cc1ccc2c(c1)[C@H]1[C@H](CO2)[C@H](c2ccccc2)[C@]2(C)C(=O)N(Cc3ccc(Cl)cc3)CC(=O)N12 | i | i | i | i | 48 | i | i | i | i
O=[N+]([O-])c1ccc(C2CCCC/C2=N/O)c([N+](=O)[O-])c1 (stereo not drawn) | i | i | i | i | i | i | nt | nt | nt
CCOC(=O)c1sc2nc(C)nc(N3CCCCC3C)c2c1C (stereo not drawn) | i | i | i | i | i | i | nt | nt | nt
Cc1cccc(OCC(=O)Nc2ccccc2N2CCCCC2)c1C | i | i | i | i | 43 | i | i | i | i
COC(=O)CCS(=O)(=O)c1nc(-c2ccccc2)cc(C(F)(F)F)n1 | i | i | i | i | i | i | nt | nt | nt
CN(CCO)c1cccc2c1S(=O)(=O)N[C@H](Cc1ccccc1)CO2 | i | nt | nt | i | i | nt | nt | nt | nt
CCCC(=O)Nc1ccc(C(=O)/C=C/c2ccc(SC)cc2)cc1 | i | i | i | i | 43.5 | i | i | i | i
Cc1ccc2[nH]c3c(c2c1)CN(C(=O)CN1CCN(c2cccc(C)c2C)CC1)CC3 | i | i | i | i | i | i | nt | nt | nt
SMILES | CXCR6 block | APJ ag | APJ antagonist | hiPSC survival | EBI2 block | CCR6 antagonist | EBI2 antag conf | EBI2 ag | bGal counter
O=c1ccn(Cc2ccccc2)c(SCc2ccccc2)n1 | i | nt | nt | i | i | i | nt | nt | nt
COc1ccccc1N1CCN(S(=O)(=O)CCNC(=O)COc2ccccc2)CC1 | i | nt | nt | i | 68 | nt | i | i | i
CC(C)(C)c1ccc(C(O)c2ncc(-c3ccccc3F)[nH]2)cc1 (stereo not drawn) | i | nt | nt | i | i | nt | nt | nt | nt
COc1ccc(C2(c3ccc(OC)cc3)NC(=O)N(CC(=O)NC3(C#N)CCCCC3)C2=O)cc1 | i | i | i | i | i | i | nt | nt | nt
COc1ccc(C(=O)NC(=S)Nc2cc3oc4ccccc4c3cc2OC)cc1 | i | i | i | i | 48.3 | i | i | i | i
CC(C)Sc1ccc(C(=O)Nc2ccc(F)cc2F)cn1 | i | i | i | i | 45 | i | i | i | i
COc1ccc(/C=C/C(=O)NCC(=O)N/N=C/c2ccc(OC)cc2)cc1 | i | i | i | i | 62 | i | i | i | i
NC(=O)c1ccsc1NC(=O)COC(=O)c1cccnc1Cl | i | i | i | i | i | i | nt | nt | nt
COCCN1C(=O)c2cc(C(=O)Nc3ccc(C)c(F)c3)ccc2C1Nc1ccc(C)c(F)c1 (stereo not drawn) | i | i | i | i | 86 | i | 65 | i | i
O=[N+]([O-])c1ccc(N2CCC(=NOCc3ccc(Cl)cc3)CC2)cc1 | i | i | i | i | 53 | i | i | i | i
CN(C)/C=C1\C(=O)Nc2ccccc21 | i | i | i | i | i | i | nt | nt | nt
CC(CCc1ccccc1)NC(=O)C1CCCN(C(=O)c2cc3sccc3n2C)C1 (stereo not drawn) | i | i | i | i | 60 | i | i | i | i
COc1ccc(NC(=O)c2ccc3c(c2)C(=O)N(CC2CCCO2)C3=O)cc1 (stereo not drawn) | i | i | i | i | 80 | i | i | i | i
O=C1CC(NS(=O)(=O)c2cccs2)CN1c1ccccc1 (stereo not drawn) | i | i | i | i | i | i | nt | nt | nt
O=C(/C=C/C=C/c1ccc2c(c1)OCO2)N1CCCCC1 | i | i | i | i | i | i | nt | nt | nt
COc1cc2cc(C(=O)N3CCC(Cc4ccccc4)CC3)[nH]c2cc1OC | i | i | i | i | i | i | nt | nt | nt
Cc1ccc(C(=O)NNC(=O)CSc2nnc(-c3ccncc3)n2-c2ccc(C)cc2)cc1 | i | i | i | i | 51.6 | nt | i | i | i
Cc1ccc(-n2c(SCC(=O)Nc3ccc(C(=O)O)cc3)nnc2-c2ccncc2)cc1 | i | i | i | i | i | i | nt | nt | nt
Cc1occc1-c1nnc(SCC(N)=O)n1Cc1ccccc1 | i | i | i | i | i | i | nt | nt | nt
O=C(NCCc1ccccc1)c1ccc(CS(=O)Cc2ccc(Cl)cc2)o1 (stereo not drawn) | i | i | i | i | 60 | i | i | i | i
c1ccc(C2=NN(c3ccccc3)CC2)cc1 | i | i | i | i | i | i | nt | nt | nt
COc1ccccc1N(CC(=O)Nc1cccc(C(F)(F)F)c1)S(C)(=O)=O | i | i | i | i | i | i | nt | nt | nt

High-throughput results as filed in PubChem BioAssay.
